Measured values published in ChEMBL document CHEMBL1799981, “Synthesis and evaluation of nitric oxide-releasing derivatives of 3-n-butylphthalide as anti-platelet agents” (Bioorg Med Chem Lett, 2011).

What was measured:
[1] = Induction of NO release from the compound in phosphate buffer at pH 7.4 at 0.1 mM incubated for 15 to 300 mins measured every 15 mins for 120 mins and every 30 mins for remaining time by Griess assay; assay type: physicochemical; details: pH 7.4, 100 µM
Method in brief: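 Compound at 0.1 mM in PBS pH 7.4 containing 2% DMSO and 5.0 mM L-cysteine, incubated at 37 °C for 15–300 min. Sampled every 15 min up to 120 min, then every 30 min. Samples (2 mL) mixed with Griess reagent, 37 °C 10 min, absorbance at 540 nm. NO quantified against nitrite standards; means per time point.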

[2] = Aqueous solubility of the compound; assay type: physicochemical; details: buffer
[3] = Antiplatelet activity in rabbit platelet rich plasma assessed as inhibition of ADP-induced aggregation at 1 mM treated for 5 mins before ADP challenge by turbidimetry; assay type: functional; details: Oryctolagus cuniculus
Method in brief: (§1)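 Rabbit PRP (low-speed spin 500 rpm 10 min; PPP from 3000 rpm 10 min as reference) pre-treated in duplicate with vehicle, reference drug or compound for 5 min, then ADP 10 µM final at 37 °C for 5 min. Aggregation followed by optical density (Born turbidimetry). % inhibition versus vehicle-treated ADP-exposed controls; IC50 by nonlinear regression, top concentration 1.0 mM. Mean ± S.D., n = 4.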

[4] = Antiplatelet activity in rabbit platelet rich plasma assessed as inhibition of ADP-induced aggregation treated for 5 mins before ADP challenge by turbidimetry; assay type: functional; details: Oryctolagus cuniculus; method in brief: as §1
[5] = Antiplatelet activity in rabbit platelet rich plasma assessed as inhibition of ADP-induced aggregation at 1 mM treated for 5 mins before ADP challenge by turbidimetry in presence of endogenous NO scavenger hemoglobin; assay type: functional; details: Oryctolagus cuniculus
Method in brief: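 Rabbit PRP exposed to compound at 1.0 mM for 5 min at 37 °C together with hemoglobin 20 µM (NO scavenger), then challenged with ADP 10 µM. Aggregation monitored turbidimetrically. Inhibition relative to vehicle-treated ADP-exposed controls. Mean ± SD from several independent experiments; Student's t test.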

SMILES	Activity [1] [µg/mL]	inhibition at 1000 µM [3] [%]	further results
CCCCC(OC(=O)CN1CCOCC1)c1ccccc1C(=O)Oc1ccc(/C=C/C(=O)NCCO[N+](=O)[O-])cc1.Cl (centres undefined)	0.043	–	–
CCCCC(OC(=O)CN1CCCCC1)c1ccccc1C(=O)Oc1ccc(/C=C/C(=O)NCCO[N+](=O)[O-])cc1.Cl (centres undefined)	–	82.4	solubility [2]: soluble
CCCCC(OC(=O)CN(CC)CC)c1ccccc1C(=O)Oc1ccc(/C=C/C(=O)NCCCO[N+](=O)[O-])cc1.Cl (centres undefined)	–	82.1	solubility [2]: soluble
CCCCC(OC(=O)CN(CC)CC)c1ccccc1C(=O)O (centres undefined)	–	67.2	–
COc1cc(/C=C/C(=O)NCCO[N+](=O)[O-])ccc1O	–	51.3	–
CCCCC1OC(=O)c2ccccc21 (racemic) [RAC-3-N-BUTYLPHTHALIDE]	–	67.8	–
CC(=O)Oc1ccccc1C(=O)O [ASPIRIN]	–	68.5	–

Second part, led by results:

Activity [1] [µg/mL]	SMILES	inhibition at 1000 µM [3] [%]	further results
0.057	CCCCC(OC(=O)CN(CC)CC)c1ccccc1C(=O)Oc1ccc(/C=C/C(=O)NCCO[N+](=O)[O-])cc1OC.Cl (centres undefined)	83	solubility [2]: soluble; IC50 [4]: 54.4 µM; inhibition at 1000 µM [5]: 54.4%
0.06	CCCCC(OC(=O)CN1CCCCC1)c1ccccc1C(=O)Oc1ccc(/C=C/C(=O)NCCO[N+](=O)[O-])cc1OC.Cl (centres undefined)	83	IC50 [4]: 39.4 µM
0.027	CCCCC(OC(C)=O)c1ccccc1C(=O)Oc1ccc(/C=C/C(=O)NCC(C)O[N+](=O)[O-])cc1OC (centres undefined)	–	–
0.022	CCCCC(OC(C)=O)c1ccccc1C(=O)Oc1ccc(/C=C/C(=O)NCCO[N+](=O)[O-])cc1 (centres undefined)	–	–
